An excerpt weighted towards active compounds, which were near 1.6% of everything screened.
STEP inh: inhibitors of human striatal-enriched phosphatase STEP; P54829; recombinant STEP, OMFP fluorogenic substrate, fluorescence; inhibition, % at 20 µM; actives 0.25% (n = 360,000); AID 588621;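 active = inhibition at 20 µM, scaled per plate between control wells, above about 37%, limit read from the data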;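 also: 0% = DMSO with enzyme and substrate and 100% = substrate only without enzyme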
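medium = Bis-Tris buffer pH 6.0, 2.5 mM DTT, 0.005% Tween 20 | test system = STEP (striatal-enriched tyrosine phosphatase) enzyme, cell-free | measure = normalized % inhibition | compound dosing = 20 µM, 1% DMSO | also added = 25 µM OMFP | schedule = reaction 20 min, ambient temperature | measured by = fluorescence read at 480 nm ex / 540 nm em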
Scp1 inh: Scp-1 (human) phosphatase inhibition. Recombinant Scp1, phosphopeptide, malachite green phosphate absorbance. inhibition, % at 20 µM. Q9GZU7. actives 0.88% (n = 340,000);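 active = inhibition above about 50% at 20 µM, limit read from the data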;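 also: plate controls were DMSO wells with enzyme for no effect and wells lacking enzyme for full effect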
Target sequence (Q9GZU7 76-261 limits assumed): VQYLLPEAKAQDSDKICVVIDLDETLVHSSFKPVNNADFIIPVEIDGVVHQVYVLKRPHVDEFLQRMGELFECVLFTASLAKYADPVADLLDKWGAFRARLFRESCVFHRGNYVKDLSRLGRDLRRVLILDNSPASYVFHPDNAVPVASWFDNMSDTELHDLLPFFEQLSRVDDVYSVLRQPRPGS
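Incubation: 45 min enzyme reaction at room temperature / System: truncated SCP-1 phosphatase (76-261aa) / Reagent: Phospho 17-mer peptide substrate / Buffer or medium: Acidic Tris acetate buffer with magnesium and detergent / Signal: absorbance at 630 nm / Doses: one concentration, 20 µM, with 1.0% DMSO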
CFTR F508del cor: correctors of CFTR F508del function in bronchial epithelial cells; CFBE cells, YFP halide quenching; stimulated with forskolin plus potentiator P3; % fluorescence drop versus neutral controls; activity (quench increase), % at 7.58 µM; actives 0.36% (n = 350,000);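 active = mean added fluorescence quench of at least 8% versus neutral control, with both replicates also reaching 8%; inconclusive = only one of the mean or replicate conditions met; inactive = mean below 8% and not both replicates reaching 8%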;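 also: cells transiently co-express mutant CFTR-F508del with the halide-sensitive YFP; corrector assay measuring rescue of mutant channel to the surface after 24 h compound exposure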
SUMO1-SIM PPI: alters human SUMO1 binding to SIM partners; P63165; SUMO1 binding to a labelled peptide, TR-FRET, 1 h; inhibition, % at 20 µM; actives 0.33% (n = 360,000); AID 602429; in the data active = inhibition above about 37%
Target sequence (P63165 whole entry, looked up): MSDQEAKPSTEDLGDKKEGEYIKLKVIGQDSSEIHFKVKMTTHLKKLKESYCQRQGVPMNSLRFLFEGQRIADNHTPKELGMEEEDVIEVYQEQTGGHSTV
LMPTP inh: LMPTP (human) inhibition | recombinant LMPTP-A, OMFP fluorogenic substrate, fluorescence intensity | AID 651560 | P24666 | actives 0.22% (n = 360,000) | inhibition, % at 20 µM;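 active = compounds that cut the enzyme signal by at least half of the control window in the single-dose screen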;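 also: plate controls were DMSO wells with enzyme plus substrate for no effect and substrate without enzyme for full effect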
Target sequence (P24666 whole entry, looked up): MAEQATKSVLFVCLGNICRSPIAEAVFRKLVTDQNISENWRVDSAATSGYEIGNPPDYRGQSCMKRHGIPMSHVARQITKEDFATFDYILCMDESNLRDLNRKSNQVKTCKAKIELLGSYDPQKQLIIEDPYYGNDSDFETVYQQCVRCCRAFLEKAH
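Assay system: LMPTP-A phosphatase enzyme | Input: 0.625 nM enzyme | Also added: Fluorogenic phosphatase substrate OMFP at 400 µM final | Compound dosing: One test concentration per compound, 20 µM, with 3% DMSO overall | Schedule: 50 min enzyme reaction at room temperature, protected from light | Signal: Fluorescence intensity | Benchmarks: no-enzyme and uninhibited controls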
DNMT1 block: blocks human DNA methyltransferase DNMT1 | P26358 | DNMT1 molecular beacon, Hinp1I cleavage, fluorescence | inhibition (reported as % activation of signal), % at 10 µM | actives 0.83% (n = 360,000); in the data active = inhibition above about 50%
* marks the source's active call; other numbers are inactive results; ? = inconclusive; nt = no result given.

SMILES	STEP inh	Scp1 inh	CFTR F508del cor	SUMO1-SIM PPI	LMPTP inh	DNMT1 block
COc1ccc(S(=O)(=O)c2c(N)n(Cc3ccco3)c3nc4ccccc4nc23)cc1	7	49	nt	41*	49*	98*
CC(C)NC(=O)Nc1ccc2c(c1)C(=O)N([C@H](C)CO)C[C@H](C)[C@H](CN(C)C(=O)CCCN(C)C)OCCCC[C@H](C)O2	nt	nt	-3	nt	nt	nt
Cc1nc(N)sc1-c1csc(Nc2ncccn2)n1	64*	-2	1	93*	35	-21
Cc1cc(-c2csc(NCc3ccccc3)n2)c(C)n1C	7	9	nt	-1	16	75*
COc1cc(/C=C2/C(=O)c3cccc([N+](=O)[O-])c3C2=O)c(Br)cc1O	4	69*	nt	17	3	14
C[C@@H]1CN([C@H](C)CO)C(=O)c2cc(NC(=O)CCN3CCOCC3)ccc2O[C@@H]1CN(C)Cc1ccc(-c2ccccc2)cc1	nt	nt	1	nt	nt	nt
O=C(C[C@H]1C=C[C@@H](NC(=O)C2CCC2)[C@@H](CO)O1)NCc1ccccc1Cl	nt	nt	-3	nt	nt	nt
O=C(C=P(c1ccccc1)(c1ccccc1)c1ccccc1)c1ccccc1-c1ccccc1C(=O)C=P(c1ccccc1)(c1ccccc1)c1ccccc1	7	36	5	-39	59*	8
COc1ccc(NC(=O)C2CCCN2C(=O)Nc2cccc(F)c2)cc1 (stereo unspecified)	-2	-4	9.7*	4	0	4
Cc1cc(C(=O)N/N=C/c2cc(Br)cc(Br)c2OC(=O)c2cccc(F)c2)n[nH]1	1	87*	?	7	65*	35
COc1cccc(-c2cc3nc(-c4ccccc4)cc(=O)n3[nH]2)c1	1	-8	12*	13	2	0
COc1cccc(CCC(=O)N2CCC(n3nccc3NC(=O)CC(C)C)CC2)c1	-2	-5	1	102*	1	-4
O=C(CSc1nnc(SCc2ccc(Cl)cc2)s1)N/N=C/c1c[nH]c2ccccc12	3	16	nt	42*	11	70*
COc1cc(OC)c2c(-c3cccc(-c4ccc(OC)c(OC)c4)c3)cc(=O)oc2c1	-1	0	9.2*	4	2	-7
CC1=Nc2cc(C(=O)NCC3CCCO3)ccc2Sc2ccc(C)cc21 (stereo unspecified)	1	-4	10*	-10	0	-1
C[C@H](NC(=O)C[C@@H]1C[C@H]2c3cc(NC(=O)C4CCOCC4)ccc3O[C@H]2[C@@H](CO)O1)c1ccccc1	nt	nt	0	nt	nt	nt
CN(C)C(=O)C[C@H]1CC[C@@H]2[C@H](COc3ccc(NC(=O)C4CCCC4)cc3C(=O)N2C)O1	nt	nt	1	nt	nt	nt
Cc1ccc2cc(CN(CC3CCCO3)C(=S)Nc3ccccc3)c(=O)[nH]c2c1C (stereo unspecified)	1	-1	12*	-1	0	-8
CC(=O)n1cc([C@@H]2C=C(C(=O)N3CCCCCCC3)O[C@H](OCCCCO)C2)c2ccccc21	nt	nt	3	nt	nt	nt
Nc1ccc2ncccc2c1N	0	-4	nt	45*	8	-6
Cc1ccc(C(=O)N/N=C\c2cccc(OC(=O)c3cccc(F)c3)c2)cn1	3	-7	0	-12	0	-1
CCOC(=O)c1c2c(n(-c3ccc(OC)cc3)c1C)C(=O)C(=O)c1ccccc1-2	8	-13	nt	13	21	86*
C[C@@H]1CN([C@@H](C)CO)C(=O)c2cc(C#Cc3ccccc3F)cnc2O[C@@H]1CN(C)C(=O)Cc1cccnc1	nt	nt	2	nt	nt	nt
Cc1ccc(-c2ccc3c(c2)O[C@H](CN(C)C(=O)Nc2ccc(C(F)(F)F)cc2)[C@H](C)CN([C@@H](C)CO)S3(=O)=O)cc1	nt	nt	8.6*	nt	nt	nt
COc1ccc(-n2c(-c3cc(-c4ccccc4)sc3N)n[nH]c2=S)cc1	3	2	4	1	1	3
SMILES	STEP inh	Scp1 inh	CFTR F508del cor	SUMO1-SIM PPI	LMPTP inh	DNMT1 block
Cc1ccc(NC(=O)COC(=O)CCC2CCCC2)c(Br)c1	3	-8	9.4*	3	4	7
CC(NC1=CC(=O)c2cccnc2C1=O)C(O)c1ccccc1 (stereo unspecified)	1	0	-8	-18	7	72*
C/C=C(\C)C(=O)Nc1cccc(C2=NOC3(C2)C[C@@H](C(N)=O)N(C(=O)c2ccccc2C(=O)c2ccccc2)C3)c1 (stereo partly specified)	-1	-4	-4	5	-1	-9
Cc1nnc(SCC2=C(C(=O)O)N3C(=O)C(NC(=O)Cn4nc(C(F)F)c(Cl)c4C)C3SC2)s1 (stereo unspecified)	7	42	1	16	2	0
CCC(=O)N[C@@H]1C=C[C@H](CC(=O)NCC2CCCCC2)O[C@H]1CO	nt	nt	2	nt	nt	nt
COc1ccc(NC(=O)C2Cc3c(-c4ccc(NC(C)=O)cc4)ccnc3O2)cc1OC (stereo unspecified)	-3	nt	-2	-3	-2	3
CN1C(=O)c2cc(NC(=O)C3CCCC3)ccc2OC[C@H]2O[C@H](CC(=O)NCCc3ccncc3)CC[C@@H]21	nt	nt	1	nt	nt	nt
O=C(NC1CCCC1)c1ccc2nc(-c3ccco3)c(-c3ccco3)nc2c1	11	79*	nt	36	56*	113*
Cc1cc(/C=N/NC(=O)C(O)(c2ccccc2)c2ccccc2)c(C)n1-c1cccc(C(=O)O)c1	3	27	1	27	2	54*
CCN(CC)CCCNc1nc(-c2ccccc2)nc2ccccc12	2	-9	nt	2	50	2
CCCNC(=O)N1[C@H](CO)[C@H](c2ccc(C3=CCCCC3)cc2)[C@H]1CNC(C)C	nt	nt	2	nt	nt	nt
CO[C@H]1CN(C)C(=O)c2cc(NC(=O)C3CC3)ccc2OC[C@@H](C)N(C(=O)c2cnccn2)C[C@@H]1C	nt	nt	0	nt	nt	nt
O=C(Nc1cccnc1Cl)c1cc(-c2cccc(O)c2)on1	-2	-3	2	72*	1	-2
COc1cc(Br)c(C(=O)c2nccc3cc(OC)c(OC)cc23)cc1OC	3	-7	1	19	5	92*
Cc1cc(N2CCCCC2)nc(-c2ccc(Br)cc2)n1	0	-4	2	45*	4	-4
CSc1nc(C)c2c(n1)N(c1ccc(F)cc1)CC2	-6	-3	nt	39	2	-5
O=S(=O)(Cc1ccco1)Cc1nc(-c2ccc(Cl)cc2)cs1	1	-18	2	12	1	-6
C=CCN1C(=O)[C@@]2(O[C@@H](CCn3cc([C@H](O)c4ccccc4)nn3)[C@H]([Si](C)(C)c3ccc(OC)cc3)[C@H]2C)c2cc(N3CCOC3=O)ccc21	nt	nt	12*	nt	nt	nt
CC(N)=Nc1ccc([N+](=O)[O-])cc1	-4	-8	nt	-13	-1	4
C[C@@H]1CN([C@@H](C)CO)S(=O)(=O)c2ccc(-c3ccccc3F)cc2O[C@@H]1CN(C)CC1CC1	nt	nt	2	nt	nt	nt
C[C@@H]1CN([C@H](C)CO)C(=O)c2cccc(NC(=O)CCCCCC(=O)Nc3ccccc3N)c2O[C@@H]1CN(C)Cc1ccc(Cl)c(Cl)c1	nt	nt	0	nt	nt	nt

Bioassay records from PubChem BioAssay.
